Test [1] relates to B16. The test can be described thus: Inhibition of alpha-MSH-stimulated melanogenesis in mouse B16 cells assessed as reduction in melanin production incubated for 3 days. It is filed as functional, cell-based. To be noted: B16, 72 h. The procedure, abridged:
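B16 melanoma cells stimulated with α-MSH (100nM) and incubated with test agent for three days. Melanin released into the culture medium was quantified by sample absorbance against a synthetic melanin standard, and IC50 values were derived from inhibition of melanin formation.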

The subject of test [2] is B16. The test can be described thus: Potency index, ratio of IC50 for arbutin to IC50 for test compound for inhibition of alpha-MSH-stimulated melanogenesis in mouse B16 cells assessed as reduction in melanin production incubated for 3 days. The format is functional.

SMILES strings stand for the structures.

As a reminder, the IC50 is the concentration needed to halve the response being measured.

Regarding `COc1ccc(NC(=O)c2n[nH]c3ccccc23)cc1`, the IC50 in the test with B16 [1] was determined as 20 µM. Turning to `COC(=O)c1ccc(NC(=O)c2n[nH]c3ccccc23)cc1`, the IC50 in the test on B16 [1] was 69 µM. As to `COc1ccccc1NC(=O)c1n[nH]c2ccccc12`, the “Ratio IC50” value in the test on B16 [2] is 4. Besides, the half-inhibitory concentration (IC50) in the test on B16 [1] came to 16 µM.

Regarding `COc1cccc(NC(=O)c2n[nH]c3ccccc23)c1`, the half-maximal inhibitory concentration (IC50) with B16 [1] worked out at 36 µM. The same measure, in the same setting: to `Cc1cccc(NC(=O)c2n[nH]c3ccccc23)c1` belongs 15 µM. Take `Cc1ccc(NC(=O)c2n[nH]c3ccccc23)cc1`: in the test on B16 [1], the concentration for half-maximal inhibition (IC50) amounted to 38 µM.

Take `O=C(Nc1ccc(Cl)cc1)c1n[nH]c2ccccc12`: the half-inhibitory concentration (IC50) in the test on B16 [1] is 93 µM.

On to `O=C(c1ccccc1Cl)n1ncc2cc([N+](=O)[O-])ccc21`, for which, in the test on B16 [2], the “Ratio IC50” value was determined as 9. Further, in the test with B16 [1], the IC50 is 7 µM. On to `O=C(c1ccccc1)n1ncc2cc([N+](=O)[O-])ccc21`, for which, in the test with B16 [1], the IC50 amounted to 51 µM. Turning to `O=C(Nc1ccc(O)cc1)c1n[nH]c2ccccc12`, the IC50 with B16 [1] was determined as 18 µM. `O=C(Nc1ccccc1O)c1n[nH]c2ccccc12`: the 50% inhibitory concentration (IC50) with B16 [1] worked out at 21 µM.

For the molecule `O=C(Nc1cccc(O)c1)c1n[nH]c2ccccc12`, the IC50 with B16 [1] amounted to 35 µM.

As to `O=C(c1ccccc1)n1ncc2cc([N+](=O)[O-])c(Br)cc21`, the concentration for half-maximal inhibition (IC50) in the test on B16 [1] turned out to be 32 µM.

Turning to `Cc1cccc(C(=O)n2ncc3cc([N+](=O)[O-])c(Br)cc32)c1`, in the test with B16 [1], the IC50 came out at 28 µM. As to `O=C(Cc1cccs1)n1ncc2cc([N+](=O)[O-])ccc21`, in the test on B16 [1], the IC50 worked out at 55 µM.

With `O=C(c1ccccc1Cl)n1ncc2cc([N+](=O)[O-])c(Br)cc21`, the “Ratio IC50” value in the test on B16 [2] is on record as 4. Further, the IC50 with B16 [1] was found to be 25 µM. Taken in the same sequence, the figures for `O=C(Nc1ccc(C(F)(F)F)cc1)c1n[nH]c2ccccc12` were 4 and 15 µM. Turning to `O=C(Nc1ccc(OC(F)(F)F)cc1)c1n[nH]c2ccccc12`, in the test on B16 [2], the “Ratio IC50” value is given as 5. Moreover, in the test on B16 [1], the half-maximal inhibitory concentration (IC50) amounted to 13 µM.

For the molecule `O=C(c1ccc(Cl)cc1)n1ncc2cc([N+](=O)[O-])ccc21`, the IC50 with B16 [1] amounted to 60 µM. Same read-out and setting: to `Cc1cccc(C(=O)n2ncc3cc([N+](=O)[O-])ccc32)c1` belongs 77 µM; to `O=C(Nc1ccccc1)c1n[nH]c2ccccc12`, 40 µM.

Regarding `OC[C@H]1O[C@@H](Oc2ccc(O)cc2)[C@H](O)[C@@H](O)[C@@H]1O` [ARBUTIN], the IC50 in the test with B16 [1] is 64 µM.

These data come from ChEMBL document CHEMBL4385665, “Synthesis of N-arylindazole-3-carboxamide and N-benzoylindazole derivatives and their evaluation against α-MSH-stimulated melanogenesis” (Bioorg Med Chem Lett, 2019).
